Article PMC11443182 (Science signaling, 2024)
“Also recorded” adds a separate entry of the source.

Legend:
[1] = tested on: AT1R C-terminal tail mutants (PROX, MID, DIST, NULL); experiment: DiscoverX active endocytosis assay; format: cell-based, human; conditions: U2OS cells; β-arrestin2-EA; 3 h 37 °C; chemiluminescence; N=3
Outline: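 U2OS cells stably expressing β-arrestin2-EA and endosome-localized PK were transfected with WT or mutant AT1R, replated next day at 35,000 cells/well, and treated with ligands 3 h at 37 °C two days post-transfection. PathHunter detection reagents were added with 1 h RT incubation, then β-gal complementation chemiluminescence was read. Results are expressed as fold of untreated cells.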

[2] = tested on: AT1R / β-arrestin; conditions: receptor "pre-phosphorylated"; AngII vs TRV023; cited from earlier work
[3] = tested on: AT1R / GRKs; conditions: cited from earlier work
[4] = tested on: WT and mutant AT1Rs (p-ERK/t-ERK) in GqKO cells; experiment: ERK phosphorylation Western blot, HEK293 GqKO cells, WT and mutant AT1Rs; format: cell-based, human; conditions: for ERK activation in GqKO cells: HEK293 GqKO cells vs WT cells, AngII 1 μM, TRV023 10 μM, Telm 10 μM
Outline: (§1)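 Receptor constructs (plasmid amounts adjusted to equalise receptor expression by radioligand binding) transfected with lipofectamine 2000 into cells grown in MEM with 10% FBS. […] RIPA lysis with protease/phosphatase inhibitors, 1 h at 4°C. SDS-PAGE/PVDF; phospho-ERK1/2 (1:1000) normalised to total ERK1/2 (1:2000).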

[5] = tested on: AT1R C-terminal tail mutants (p-ERK/t-ERK); experiment: ERK phosphorylation Western blot, HEK293 cells, AT1R mutants; format: cell-based, human; conditions: 10 min, N=8-9
Outline: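 HEK293 cells in 6-well plates were lipofectamine 2000-transfected with WT or mutant AT1R, with DNA adjusted to matched expression. Medium was refreshed on day 1. […] RIPA lysates with protease/phosphatase inhibitors were run on SDS-PAGE/PVDF and probed for phospho-ERK1/2 (1:1000) versus total ERK1/2 (1:2000) overnight at 4 °C.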

[6] = tested on: WT and mutant AT1Rs (nuclear ERK activity); experiment: Nuclear ERK BRET; format: cell-based, human
[7] = tested on: WT AT1R; experiment: Intramolecular FlAsH BRET; format: cell-based, human; conditions: HEK293 cells, AngII 1 μM, TRV023 10 μM, 10 min, N=4
Outline: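 HEK293 cells were Fugene HD-cotransfected with 1.5 µg AT1R and 0.1 µg of each rLuc–β-arrestin2–FlAsH construct. At 48 h cells in HBSS were labeled with 2.5 µM TC-FlAsH (or mock) for 30 min at RT, washed in BAL buffer and plated at 100,000/well. […] Six readings were taken (440–480 / 525–585 nm). Net BRET was calculated after mock-label and vehicle subtraction; N=4.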

[8] = tested on: AT1R C-terminal tail mutants (PROX, MID, DIST, NULL); experiment: Intramolecular FlAsH BRET; format: cell-based, human; conditions: HEK293 cells, 10 min, N=4
[9] = tested on: FLAG-tagged human WT AT1R; format: cell-based; conditions: AngII 1 μM, TRV023 10 μM, 10 min, N=5
Outline: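 Expi293F cells with inducible N-terminal FLAG-human AT1R (~2.5×10^6 density) were induced 30–36 h with doxycycline 4 µg/mL plus 5 mM butyrate, with expression checked by radioligand binding. […] Receptor was solubilized in MNG/CHS buffer with 1 µM losartan and PhosSTOP, purified on M1 anti-FLAG (EDTA/FLAG-peptide elution), TCA-precipitated, then reduced (TCEP) and alkylated (iodoacetamide) in 8 M urea/EPPS pH 8.5.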

[10] = tested on: AT1R mutants (Ca2+ response); experiment: FLIPR Ca2+ assay, AT1R mutants; format: cell-based, human; conditions: HEK293T cells; AngII serial doses, 37 °C; AUC; n=5
Outline: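 HEK293T cells (500,000/well) were transfected 24 h after seeding with WT, or adjusted amounts of PROX or MID AT1R giving equal expression. Next day they were replated at 50,000/well overnight and loaded with Calcium 6 dye 2 h at 37 °C.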

[11] = tested on: AT1R mutants (Gq); experiment: G protein activation TRUPATH BRET assay; format: cell-based, human; conditions: AngII concentration response; any of the AT1R mutants
[12] = tested on: AT1R WT / GRK2; experiment: GRK2 recruitment BRET assay, WT AT1R; format: cell-based, human; conditions: GRKΔ4 cells; AngII 1 μM, TRV023 10 μM; 5 min
Outline: (§2)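 GRK2/3/5/6-null HEK293 cells were PEI-transfected with WT or mutant AT1R-Rluc8 (DNA adjusted to match expression) plus 1 µg C-terminally YFP-tagged GRK2. After 24 h they were plated at 50,000/well in 2% FBS starvation MEM. […] Plates were read at 37 °C (530/480 nm), and net BRET was taken as ligand minus vehicle.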

[13] = tested on: AT1R mutants / GRK3; experiment: GRK3 recruitment BRET assay, AT1R mutants; format: cell-based, human; conditions: GRKΔ4 cells; AngII 1 μM, TRV023 10 μM; 5 min
Outline: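 HEK293 cells lacking GRK2/3/5/6 PEI-transfected with WT or mutant AT1R-Rluc8 (DNA adjusted to equalise expression) and 1 µg GRK3-YFP (C-terminal tag). Replated after 24 h at 50,000/well in starvation MEM with 2% FBS. […] Read at 37°C, 530/480 nm; net BRET = ligand minus vehicle.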

[14] = tested on: AT1R C-terminal tail mutants (PROX, MID, DIST, NULL); experiment: β-arrestin recruitment BRET assay, AT1R C-terminal tail mutants; format: cell-based, human; conditions: HEK293 cells, 10 min, 37 °C, N=5
[15] = tested on: AT1R mutants / GRK2; experiment: GRK2 recruitment BRET assay, AT1R mutants; format: cell-based, human; conditions: GRKΔ4 cells; AngII 1 μM, TRV023 10 μM; 5 min
Outline: as §2

[16] = tested on: AT1R C-terminal tail mutants (PROX, MID, DIST, NULL); experiment: β-arrestin1 endocytosis BRET assay, AT1R mutants; format: cell-based, human; conditions: HEK293 cells; β-arrestin1-RlucII/FYVE; 25 min 37 °C; N=4
Outline: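 HEK293 cells coexpressing WT or mutant AT1R, β-arrestin1-RlucII and endosomal FYVE-eGFP were reseeded next day on poly-L-ornithine plates (~25,000/well). […] Coelenterazine 400a (5 µM final) was added 2 min before reading (410/80 and 515/30 nm). Results are given as fold of untreated BRET; N=4.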

[17] = tested on: WT AT1R; experiment: β-arrestin recruitment BRET assay, WT AT1R; format: cell-based, human; conditions: HEK293 cells; WT AT1R-RLuc8, β-arrestin2-eGFP; 10 min, 37 °C; N=5
[18] = tested on: AT1R-PROX mutant (nuclear ERK activity); experiment: Nuclear ERK BRET; format: cell-based, human; conditions: HEK293T cells; AngII 1 μM; 5 min; vs WT receptor
Outline: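 WT or mutant AT1R (DNA adjusted for expression) PEI-co-transfected with 50 ng nuclear-localised EKAR biosensor with a NanoLuciferase donor. After 24 h, replated at 50,000/well in starvation MEM with 0.5% FBS, ± PTX 200 ng/mL. […] Read at 37°C, 530/480 nm; net BRET = ligand minus vehicle.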

[19] = tested on: WT AT1R (p-ERK/t-ERK); experiment: ERK phosphorylation Western blot, HEK293 cells, WT AT1R; format: cell-based, human; conditions: AngII 1 μM, TRV023 10 μM, 10 min, N=8-9
Outline: as §1

Molecule: angiotensin II (DRVYIHPF; Angiotensin-2; UniProt P01019 25-32, looked up) [AngII]
- AT1R internalization: requirement of DIST phosphorylation [1]: largely dispensable
- AT1R internalization: requirement of PROX and MID phosphorylation [1]: required for AT1R internalization
- allosteric interaction with β-arrestin [2]: somewhat stronger allosteric interaction with β-arrestin than does TRV023
- GRK recruitment [3]: recruits GRK2/3 and GRK5/6
- ERK activation in GqKO cells ([4]; 10 min, N=7-8): substantially lower in GqKO cells compared to WT cells
- ERK activation in GqKO cells, PROX mutant ([4]; HEK293 GqKO cells, AT1R-PROX, 10 min, N=7-8): most impairment relative to WT cells; also recorded: more substantially diminished in cells lacking Gq
- ERK phosphorylation, AT1R-MID ([5]; AT1R-MID vs WT AT1R): somewhat higher activation of ERK phosphorylation
- ERK phosphorylation, all phosphorylation-deficient mutants ([5]; AngII 1 μM, TRV023 10 μM): largely similar to that of the WT AT1R
- nuclear ERK activation ([6]; HEK293T cells, AT1R WT and all AT1R mutants, AngII 1 μM, 5 min, net BRET): increase in ERK activation
- β-arrestin2 conformation, six FlAsH sensor profile [7]: distinct β-arrestin conformations
- FlAsH4 BRET signal ([7]; Telm 10 μM): significant decrease in BRET compared to the shape profile induced by Telm
- β-arrestin2 FlAsH profile, AT1R-DIST [8]: more comparable to that of the WT AT1R
- phosphorylation in DIST region ([9]; DIST region): comparable amounts of phosphorylation in the DIST region
- phosphorylation in PROX region ([9]; PROX: Ser326, Ser328, Ser331, Thr332): The magnitude of increase was greatest in the proximal region of the tail; also recorded: the greatest increase in receptor phosphorylation occurred in the PROX region
- EC50 of Ca2+ response [10]: no difference in EC50
- maximal Ca2+ response, AT1R-PROX [10]: reduced maximal Ca^2+ response
- EC50 of G protein activation, AT1R mutants [11]: No difference in EC50
- GRK2 recruitment, AT1R WT [12]: robust recruitment
- GRK3 recruitment, MID mutant [13]: impaired in response to TRV023, but not AngII
- β-arrestin recruitment (net BRET), AT1R-DIST ([14]; AT1R-DIST mutant): robust β-arrestin recruitment
- reduction of β-arrestin recruitment, MID sites mutated ([14]; AT1R-MID mutant): 50%
- reduction of β-arrestin recruitment, PROX sites mutated ([14]; AT1R-PROX mutant): 50%
- GRK2 recruitment, DIST mutant [15]: significantly impaired
- GRK2 recruitment, MID mutant [15]: significantly impaired
- GRK2 recruitment, PROX mutant [15]: robust recruitment
- AT1R internalization: requirement of DIST phosphorylation [16]: largely dispensable
- β-arrestin recruitment (net BRET) [17]: robust β-arrestin recruitment
- nuclear ERK response, PROX mutant [18]: significantly impaired ERK response compared to WT receptor
- ERK phosphorylation (p-ERK/t-ERK) [19]: significant increase in ERK phosphorylation

Molecule: CCCc1nc2c(C)cc(-c3nc4ccccc4n3C)cc2n1Cc1ccc(-c2ccccc2C(=O)O)cc1 [Telm, telmisartan]
- ERK activation in GqKO cells ([4]; 10 min, N=7-8): did not induce ERK activation

Molecule: pertussis toxin [PTX]
- inhibition of AngII-induced ERK activation by PTX ([4]; GqKO cells, PTX pretreatment before AngII, WT and mutant AT1Rs): largely blocked AngII-induced ERK activation
- PTX block of AngII-stimulated nuclear ERK ([6]; PTX 200 ng/mL pretreatment, stimulated by AngII, WT and mutant receptors): about 50%
- PTX block of TRV023-stimulated nuclear ERK ([6]; PTX 200 ng/mL pretreatment, stimulated by TRV023, WT and mutant receptors): about 50%
